Experimental data published in ChEMBL document CHEMBL1157638, “Fluorescent epigenetic small molecule induces expression of the tumor suppressor ras-association domain family 1A and inhibits human prostate xenograft” (J Med Chem, 2010).

Assays:
Format in all cases: functional
[1] = system: SK-MEL-5; experiment: Growth inhibition of human SK-MEL-5 cells assessed as cell growth at 100 nM relative to untreated control; conditions: read-out: Activity
[2] = system: HOP-62; experiment: Growth inhibition of human HOP62 cells assessed as cell growth at 1 uM relative to untreated control; conditions: read-out: Activity
How it was run: (§1)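 Run externally at the National Cancer Institute as a 59-cell-line panel screen, with concentrations up to 100 μM. Growth was scored relative to control, where negative growth or total cell kill was possible. Data are in the Supporting Information.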

[3] = system: COLO 205; experiment: Growth inhibition of human COLO205 cells
[4] = system: HOP-62; experiment: Growth inhibition of human HOP62 cells assessed as cell growth at 100 nM relative to untreated control; conditions: read-out: Activity; how it was run: as §1
[5] = system: DU-145; experiment: Growth inhibition of human DU145 cells assessed as cell growth at 100 nM relative to untreated control; conditions: read-out: Activity; how it was run: as §1
[6] = system: CAKI-1; experiment: Growth inhibition of human Caki1 cells assessed as cell growth at 1 nM relative to untreated control; conditions: read-out: Activity; how it was run: as §1
[7] = system: OVCAR-3; experiment: Growth inhibition of human OVCAR-3 cells assessed as cell growth at 1 uM relative to untreated control; conditions: read-out: Activity
[8] = system: U-251; experiment: Growth inhibition of human U251 cells
[9] = system: MCF7; experiment: Growth inhibition of human MCF7 cells assessed as cell growth at 1 nM relative to untreated control; conditions: read-out: Activity
[10] = system: SK-MEL-5; experiment: Growth inhibition of human SK-MEL-5 cells assessed as cell growth at 1 nM relative to untreated control; conditions: read-out: Activity
[11] = system: SW-620; experiment: Growth inhibition of human SW620 cells assessed as cell growth at 100 nM relative to untreated control; conditions: read-out: Activity
[12] = system: SNB-75; experiment: Growth inhibition of human SNB75 cells
[13] = system: KM12; experiment: Growth inhibition of human KM12 cells assessed as cell growth at 10 nM relative to untreated control; conditions: read-out: Activity
[14] = system: SK-MEL-5; experiment: Growth inhibition of human SK-MEL-5 cells assessed as cell growth at 1 uM relative to untreated control; conditions: read-out: Activity
[15] = system: NCI-H460; experiment: Growth inhibition of human NCI-H460 cells
[16] = system: HCT-15; experiment: Growth inhibition of human HCT15 cells; how it was run: as §1
[17] = Growth inhibition of human Hs 578T cells assessed as cell growth at 10 nM relative to untreated control; conditions: read-out: Activity
[18] = system: SK-MEL-28; experiment: Growth inhibition of human SK-MEL-28 cells assessed as cell growth at 100 nM relative to untreated control; conditions: read-out: Activity
[19] = system: BT-549; experiment: Growth inhibition of human BT549 cells assessed as cell growth at 100 nM relative to untreated control; conditions: read-out: Activity
[20] = system: K562; experiment: Growth inhibition of human K562 cells assessed as cell growth at 100 nM relative to untreated control; conditions: read-out: Activity
[21] = system: CAKI-1; experiment: Growth inhibition of human Caki1 cells assessed as cell growth at 10 nM relative to untreated control; conditions: read-out: Activity; how it was run: as §1
[22] = system: RXF 393; experiment: Growth inhibition of human RXF393 cells assessed as cell growth at 10 nM relative to untreated control; conditions: read-out: Activity
[23] = system: OVCAR-5; experiment: Growth inhibition of human OVCAR5 cells assessed as cell growth at 1 nM relative to untreated control; conditions: read-out: Activity
[24] = system: IGROV-1; experiment: Growth inhibition of human IGROV1 cells assessed as cell growth at 10 uM relative to untreated control; conditions: read-out: Activity
[25] = system: HCT-116; experiment: Growth inhibition of human HCT116 cells assessed as cell growth at 1 uM relative to untreated control; conditions: read-out: Activity; how it was run: as §1
[26] = system: NCI-H23; experiment: Growth inhibition of human NCI-H23 cells assessed as cell growth at 100 nM relative to untreated control; conditions: read-out: Activity
[27] = system: NCI/ADR-RES; experiment: Growth inhibition of human NCI/ADR-RES cells assessed as cell growth at 1 uM relative to untreated control; conditions: read-out: Activity
[28] = system: M14; experiment: Growth inhibition of human M14 cells assessed as cell growth at 10 nM relative to untreated control; conditions: read-out: Activity
[29] = Growth inhibition of human […] cells assessed as cell growth at 10 uM relative to untreated control; conditions: read-out: Activity
[30] = system: UACC-62; experiment: Growth inhibition of human UACC62 cells assessed as cell growth at 100 nM relative to untreated control; conditions: read-out: Activity
[31] = system: NCI/ADR-RES; experiment: Growth inhibition of human NCI/ADR-RES cells assessed as cell growth at 10 uM relative to untreated control; conditions: read-out: Activity
[32] = system: BT-549; experiment: Growth inhibition of human BT549 cells assessed as cell growth at 1 nM relative to untreated control; conditions: read-out: Activity
[33] = system: PC-3; experiment: Growth inhibition of human PC3 cells assessed as cell growth at 1 nM relative to untreated control; conditions: read-out: Activity
[34] = system: COLO 205; experiment: Growth inhibition of human COLO205 cells assessed as cell growth at 10 nM relative to untreated control; conditions: read-out: Activity
[35] = system: NCI-H322M; experiment: Growth inhibition of human NCI-H322M cells assessed as cell growth at 100 nM relative to untreated control; conditions: read-out: Activity
[36] = system: NCI-H522; experiment: Growth inhibition of human NCI-H522 cells assessed as cell growth at 1 uM relative to untreated control; conditions: read-out: Activity
[37] = system: NCI-H23; experiment: Growth inhibition of human NCI-H23 cells assessed as cell growth at 10 nM relative to untreated control; conditions: read-out: Activity
[38] = system: Malme-3M; experiment: Growth inhibition of human MALME-3M cells assessed as cell growth at 100 nM relative to untreated control; conditions: read-out: Activity
[39] = system: 786-0; experiment: Growth inhibition of human 786-0 cells assessed as cell growth at 1 nM relative to untreated control; conditions: read-out: Activity
[40] = system: OVCAR-8; experiment: Growth inhibition of human OVCAR8 cells assessed as cell growth at 100 nM relative to untreated control; conditions: read-out: Activity
[41] = system: MDA-MB-231; experiment: Growth inhibition of human MDA-MB-231 cells
[42] = system: SK-MEL-5; experiment: Growth inhibition of human SK-MEL-5 cells
[43] = system: NCI-H522; experiment: Growth inhibition of human NCI-H522 cells assessed as cell growth at 10 uM relative to untreated control; conditions: read-out: Activity
[44] = system: SNB-19; experiment: Growth inhibition of human SNB19 cells assessed as cell growth at 10 uM relative to untreated control; conditions: read-out: Activity
[45] = system: A498; experiment: Growth inhibition of human A498 cells assessed as cell growth at 1 nM relative to untreated control; conditions: read-out: Activity
[46] = system: HT-29; experiment: Growth inhibition of human HT-29 cells
[47] = system: SK-OV-3; experiment: Growth inhibition of human SKOV3 cells assessed as cell growth at 10 uM relative to untreated control; conditions: read-out: Activity
[48] = system: RXF 393; experiment: Growth inhibition of human RXF393 cells
[49] = read-out: LC50 (the source's name)

Structure (SMILES): COc1ccc2c(c1)[nH]c1c(C)c(OS(=O)(=O)c3cccc4c(N(C)C)cccc34)ccc12
- growth at 0.1 µM [1]: 91%
- growth at 1 µM [2]: 55%
- GI50 [3]: 4.24 µM
- TGI [3]: > 100 µM
- CC50 [3, 49]: > 100 µM
- growth at 0.1 µM [4]: 106%
- growth at 0.1 µM [5]: 103%
- growth at 0.001 µM [6]: 98%
- growth at 1 µM [7]: -35%
- GI50 [8]: 4.28 µM
- TGI [8]: > 100 µM
- CC50 [8, 49]: > 100 µM
- growth at 0.001 µM [9]: 95%
- growth at 0.001 µM [10]: 100%
- growth at 0.1 µM [11]: 95%
- GI50 [12]: 4.48 µM
- TGI [12]: 47.1 µM
- CC50 [12, 49]: > 100 µM
- growth at 0.01 µM [13]: 102%
- growth at 1 µM [14]: -3%
- GI50 [15]: 3.46 µM
- TGI [15]: 55.5 µM
- CC50 [15, 49]: > 100 µM
- GI50 [16]: 4.35 µM
- TGI [16]: > 100 µM
- CC50 [16, 49]: > 100 µM
- growth at 0.01 µM [17]: 103%
- growth at 0.1 µM [18]: 75%
- growth at 0.1 µM [19]: 93%
- growth at 0.1 µM [20]: 91%
- growth at 0.01 µM [21]: 86%
- growth at 0.01 µM [22]: 107%
- growth at 0.001 µM [23]: 107%
- growth at 10 µM [24]: 39%
- growth at 1 µM [25]: 25%
- growth at 0.1 µM [26]: 81%
- growth at 1 µM [27]: 28%
- growth at 0.01 µM [28]: 105%
- growth at 10 µM [29]: -2%
- growth at 0.1 µM [30]: 75%
- growth at 10 µM [31]: 15%
- growth at 0.001 µM [32]: 100%
- growth at 0.001 µM [33]: 101%
- growth at 0.01 µM [34]: 94%
- growth at 0.1 µM [35]: 94%
- growth at 1 µM [36]: 50%
- growth at 0.01 µM [37]: 91%
- growth at 0.1 µM [38]: 85%
- growth at 0.001 µM [39]: 101%
- growth at 0.1 µM [40]: 101%
- GI50 [41]: 9.3 µM
- TGI [41]: > 100 µM
- CC50 [41, 49]: > 100 µM
- GI50 [42]: 2.73 µM
- TGI [42]: 9.34 µM
- CC50 [42, 49]: > 100 µM
- growth at 10 µM [43]: 37%
- growth at 10 µM [44]: 27%
- growth at 0.001 µM [45]: 93%
- GI50 [46]: 3.71 µM
- TGI [46]: > 100 µM
- CC50 [46, 49]: > 100 µM
- growth at 10 µM [47]: 34%
- GI50 [48]: 2.44 µM
- TGI [48]: 5.95 µM
- CC50 [48, 49]: > 100 µM
